Data set [1] concerns the target T1, Macrophage colony-stimulating factor 1 receptor (Mus musculus) (UniProt P09581).
T1 sequence (whole entry): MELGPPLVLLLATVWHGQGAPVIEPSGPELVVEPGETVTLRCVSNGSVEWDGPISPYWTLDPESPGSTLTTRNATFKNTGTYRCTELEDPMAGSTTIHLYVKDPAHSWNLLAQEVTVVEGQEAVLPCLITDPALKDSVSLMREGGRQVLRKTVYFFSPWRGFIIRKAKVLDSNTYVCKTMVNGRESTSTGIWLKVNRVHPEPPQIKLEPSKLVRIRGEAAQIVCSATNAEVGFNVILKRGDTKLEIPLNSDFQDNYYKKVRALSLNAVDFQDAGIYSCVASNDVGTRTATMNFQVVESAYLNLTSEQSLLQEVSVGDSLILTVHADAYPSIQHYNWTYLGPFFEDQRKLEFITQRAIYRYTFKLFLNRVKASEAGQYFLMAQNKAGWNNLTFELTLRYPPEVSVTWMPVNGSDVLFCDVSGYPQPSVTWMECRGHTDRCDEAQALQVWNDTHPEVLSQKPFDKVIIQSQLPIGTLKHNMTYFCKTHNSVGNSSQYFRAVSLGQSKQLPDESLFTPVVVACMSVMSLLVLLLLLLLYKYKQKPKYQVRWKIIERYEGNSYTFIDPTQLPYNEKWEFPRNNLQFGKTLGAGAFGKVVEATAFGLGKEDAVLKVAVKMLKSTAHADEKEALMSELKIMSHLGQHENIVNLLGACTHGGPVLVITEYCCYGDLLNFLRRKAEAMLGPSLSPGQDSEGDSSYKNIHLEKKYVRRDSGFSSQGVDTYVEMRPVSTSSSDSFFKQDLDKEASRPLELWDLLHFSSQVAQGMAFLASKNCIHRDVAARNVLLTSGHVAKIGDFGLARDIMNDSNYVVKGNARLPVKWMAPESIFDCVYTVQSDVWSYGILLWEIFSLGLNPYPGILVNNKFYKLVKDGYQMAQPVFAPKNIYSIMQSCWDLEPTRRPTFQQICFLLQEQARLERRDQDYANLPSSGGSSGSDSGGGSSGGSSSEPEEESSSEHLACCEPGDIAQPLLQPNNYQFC
The experiment in a line: In vivo inhibition of CSF1R in 5XFAD mouse assessed as appearance of CAA in […] cortex at 600 ppm administered as rodent chow starting from 1.5 months and measured after 5 months by immunolabeling based confocal microscopic analysis. The following applies: route po, time 3.5 months.

In data set [2] the test system is Mus musculus. The experiment in a line: Antialzheimer activity in 5XFAD mouse assessed as microglial numbers by measuring number of Iba positive cells per FOV in somatosensory cortex at 75 ppm administered as rodent chow starting from 1.5 months and measured after 5 months by immunolabeling based confocal microscopic analysis (reference value: 281 to 613). It is filed as functional. The conditions noted are these: route po, time 3.5 months, 2555 h. The essentials: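 5xFAD mice fed PLX3397 at 75 ppm in AIN-76A chow from 1.5 to 5 months of age; retrosplenial and somatosensory cortex sections stained with Thio-S and immunolabeled for IBA1; confocal imaging, IBA1+ cells and plaques quantified per region; two-tailed independent t-test, n = 4–5 per group, mean ± SEM.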

Data set [3] can be described thus: Effect on ccl6 gene expression in 5XFAD mouse thalamus at 1200 ppm administered as rodent chow starting from 1.5 months and measured after 7 months by RNA-Seq analysis (reference value: 3.667 to 7.093 RPKM). It is filed as functional. The following applies: route po, time 5.5 months, 4015 h.
For data set [4], the target named is T1, Macrophage colony-stimulating factor 1 receptor (Mus musculus). Description: In vivo inhibition of CSF1R in wildtype mouse assessed as number of Iba1 positive cells per FOV in thalamus cortex at 1200 ppm administered as rodent chow starting from 1.5 months to 4 months followed by compound removal and measured after 1 months by immunolabelling based confocal microscopic analysis (reference value: 232 to 320). The conditions noted are these: route po, time 2.5 months. It is filed as functional.

Data set [5] concerns Mus musculus. Description: Antialzheimer activity in 5XFAD mouse assessed as ApoE immunoreactivity by measuring ApoE intensity of plaque core in cortex at 1200 ppm administered as rodent chow starting from 1.5 months and measured after 7 months by immunolabeling based confocal microscopic analysis (reference value: 13.88 to 87.23 a.u.). The class given is functional. The conditions noted are these: route po, time 5.5 months, 4015 h.

Data set [6] is described as follows: AUC (0 to infinity) in dog at 45 mg/kg, po administered as single dose via gavage. The conditions noted are these: in vivo. The class given is ADME, organism-based, Canis lupus familiaris.
Data set [7] in a line: Effect on Csf1r RPKM gene expression in 5XFAD mouse hippocampus at 1200 ppm administered as rodent chow starting from 1.5 months and measured after 7 months by RNA-Seq analysis (reference value: 33.840 to 41.629 RPKM). The following applies: route po, time 5.5 months, 4015 h. It is filed as functional.
Data set [8] deals with Mus musculus. Description: Antialzheimer activity in 5XFAD mouse assessed as alteration in plaque morphology by measuring average plaque circularity in thalamus at 1200 ppm administered as rodent chow starting from 1.5 months and measured after 7 months by Thio-S labeling based confocal microscopic analysis (reference value: 0.257 to 0.365). The conditions noted are these: route po, time 5.5 months, 4015 h. The class given is functional.

The target in data set [9] is Serine/threonine-protein kinase MRCK beta (Homo sapiens, UniProt Q9Y5S2). Description: Inhibition of CDC42_BPB (unknown origin).
Chain of Serine/threonine-protein kinase MRCK beta (Q9Y5S2 whole entry): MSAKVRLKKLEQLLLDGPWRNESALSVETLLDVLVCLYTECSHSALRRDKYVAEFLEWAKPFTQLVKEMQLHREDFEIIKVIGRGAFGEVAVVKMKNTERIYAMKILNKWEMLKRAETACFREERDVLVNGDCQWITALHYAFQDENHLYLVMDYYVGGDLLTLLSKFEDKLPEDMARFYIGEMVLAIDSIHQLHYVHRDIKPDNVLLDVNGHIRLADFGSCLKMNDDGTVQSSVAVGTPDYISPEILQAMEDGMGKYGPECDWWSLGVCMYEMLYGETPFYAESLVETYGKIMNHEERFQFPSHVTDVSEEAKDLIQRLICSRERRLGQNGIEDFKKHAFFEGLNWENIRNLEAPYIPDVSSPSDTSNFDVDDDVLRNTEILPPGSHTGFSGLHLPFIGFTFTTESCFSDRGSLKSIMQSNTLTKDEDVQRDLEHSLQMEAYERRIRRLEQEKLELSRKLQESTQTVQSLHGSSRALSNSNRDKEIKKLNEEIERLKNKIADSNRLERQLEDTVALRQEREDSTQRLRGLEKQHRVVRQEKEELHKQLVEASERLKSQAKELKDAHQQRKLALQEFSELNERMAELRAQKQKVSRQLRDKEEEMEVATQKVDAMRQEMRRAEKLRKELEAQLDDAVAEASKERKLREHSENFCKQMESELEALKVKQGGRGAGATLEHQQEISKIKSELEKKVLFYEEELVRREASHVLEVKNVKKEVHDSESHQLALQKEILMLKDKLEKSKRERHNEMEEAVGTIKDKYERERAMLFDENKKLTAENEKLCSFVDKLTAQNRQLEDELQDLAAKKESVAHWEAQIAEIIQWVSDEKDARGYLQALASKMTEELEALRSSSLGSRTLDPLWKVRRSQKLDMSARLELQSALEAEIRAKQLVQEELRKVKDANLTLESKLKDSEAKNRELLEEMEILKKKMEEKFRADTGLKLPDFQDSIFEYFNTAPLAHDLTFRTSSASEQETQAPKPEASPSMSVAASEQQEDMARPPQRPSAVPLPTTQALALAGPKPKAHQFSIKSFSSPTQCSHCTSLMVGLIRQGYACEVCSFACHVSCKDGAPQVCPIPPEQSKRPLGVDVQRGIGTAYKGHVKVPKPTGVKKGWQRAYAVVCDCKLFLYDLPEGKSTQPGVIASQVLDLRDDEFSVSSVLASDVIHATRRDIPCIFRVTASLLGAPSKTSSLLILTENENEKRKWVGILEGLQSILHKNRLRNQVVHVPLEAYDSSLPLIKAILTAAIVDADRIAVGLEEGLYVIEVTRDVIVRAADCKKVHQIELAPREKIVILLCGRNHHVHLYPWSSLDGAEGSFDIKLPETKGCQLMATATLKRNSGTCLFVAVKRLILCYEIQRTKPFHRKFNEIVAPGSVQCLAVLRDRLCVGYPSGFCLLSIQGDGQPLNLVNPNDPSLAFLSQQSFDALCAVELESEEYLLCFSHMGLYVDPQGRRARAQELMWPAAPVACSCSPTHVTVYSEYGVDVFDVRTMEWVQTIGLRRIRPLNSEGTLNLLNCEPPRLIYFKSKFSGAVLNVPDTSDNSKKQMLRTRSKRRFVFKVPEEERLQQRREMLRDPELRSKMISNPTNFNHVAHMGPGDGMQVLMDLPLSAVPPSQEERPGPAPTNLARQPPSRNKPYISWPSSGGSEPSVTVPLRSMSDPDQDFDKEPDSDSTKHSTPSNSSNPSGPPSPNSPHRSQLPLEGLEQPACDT
Data set [10] addresses SRSF protein kinase 2 (Homo sapiens, UniProt P78362). Description: Inhibition of SRPK2 (unknown origin).
Data set [11] concerns the target Serine/threonine-protein kinase Nek9 (Homo sapiens, UniProt Q8TD19). The experiment in a line: Inhibition of NEK9 (unknown origin).
Data set [12] addresses Protein kinase C beta type (Homo sapiens, UniProt P05771). Description: Inhibition of PRKCB2 (unknown origin).
Data set [13] addresses T1, Macrophage colony-stimulating factor 1 receptor (Mus musculus). Description: In vivo inhibition of CSF1R in wildtype mouse assessed as iron reactivity by measuring hemosiderin intensity of prussian blue staining in […] cortex at 1200 ppm administered as rodent chow starting from 1.5 months and measured after 7 months by confocal microscopic analysis (reference value: 0.059 to 2.835 a.u.). It is filed as functional. The following applies: route po, time 5.5 months. The essentials: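 Wild-type or 5xFAD mice fed PLX5622 (1200 ppm) in AIN-76A chow from 1.5 months of age, examined in 4- and 7-month-old cohorts. Brain sections stained with a Prussian blue kit per kit instructions to detect iron deposits (microbleeds).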

The nature of data set [14]: Effect on Siglech gene expression in 5XFAD mouse thalamus at 1200 ppm administered as rodent chow starting from 1.5 months and measured after 7 months by RNA-Seq analysis (reference value: 4.466 to 6.336 RPKM). It is filed as functional. The following applies: route po, time 5.5 months, 4015 h.
Data set [15] can be described thus: Half-life in mouse at 1.92 mg/kg, iv administered as single dose. It is filed as ADME, organism-based. The conditions noted are these: in vivo.
Data set [16] in a line: Effect on Cst7 gene expression in wild type mouse thalamus at 1200 ppm administered as rodent chow starting from 1.5 months and measured after 7 months by RNA-Seq analysis (reference value: 0 to 1.803 RPKM). The conditions noted are these: route po, time 5.5 months, 4015 h. The class given is functional.
The target of data set [17] is cAMP-dependent protein kinase catalytic subunit PRKX (Homo sapiens, UniProt P51817). Description: Inhibition of PRKX (unknown origin).
Chain of cAMP-dependent protein kinase catalytic subunit PRKX (P51817 whole entry): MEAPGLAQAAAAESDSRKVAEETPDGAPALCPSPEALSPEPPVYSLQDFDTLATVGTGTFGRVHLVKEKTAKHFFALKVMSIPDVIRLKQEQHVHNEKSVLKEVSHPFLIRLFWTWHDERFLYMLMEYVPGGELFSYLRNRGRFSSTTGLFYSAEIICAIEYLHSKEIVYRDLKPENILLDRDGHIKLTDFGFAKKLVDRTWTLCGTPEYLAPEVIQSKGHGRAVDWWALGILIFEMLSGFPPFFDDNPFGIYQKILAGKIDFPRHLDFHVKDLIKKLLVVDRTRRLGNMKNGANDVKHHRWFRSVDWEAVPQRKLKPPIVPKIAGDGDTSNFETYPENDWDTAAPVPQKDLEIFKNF
In data set [18] the target is CDK7/Cyclin H/MNAT1 (Homo sapiens, UniProt P50613). The experiment in a line: Inhibition of CDK7/CyclinH/MNAT1 (unknown origin). It is filed as protein-complex assay.
Data set [19] in a line: Effect on ccl6 gene expression in 5XFAD mouse cortex at 1200 ppm administered as rodent chow starting from 1.5 months and measured after 7 months by RNA-Seq analysis (reference value: 4.103 to 8.161 RPKM). The following applies: route po, time 5.5 months, 4015 h. The class given is functional.

SMILES strings stand for the structures. Activity calls are given as the source filed them. The rule behind the calls is not given here. Some results are limits rather than exact numbers.

Chain of Serine/threonine-protein kinase Nek9 (Q8TD19 whole entry): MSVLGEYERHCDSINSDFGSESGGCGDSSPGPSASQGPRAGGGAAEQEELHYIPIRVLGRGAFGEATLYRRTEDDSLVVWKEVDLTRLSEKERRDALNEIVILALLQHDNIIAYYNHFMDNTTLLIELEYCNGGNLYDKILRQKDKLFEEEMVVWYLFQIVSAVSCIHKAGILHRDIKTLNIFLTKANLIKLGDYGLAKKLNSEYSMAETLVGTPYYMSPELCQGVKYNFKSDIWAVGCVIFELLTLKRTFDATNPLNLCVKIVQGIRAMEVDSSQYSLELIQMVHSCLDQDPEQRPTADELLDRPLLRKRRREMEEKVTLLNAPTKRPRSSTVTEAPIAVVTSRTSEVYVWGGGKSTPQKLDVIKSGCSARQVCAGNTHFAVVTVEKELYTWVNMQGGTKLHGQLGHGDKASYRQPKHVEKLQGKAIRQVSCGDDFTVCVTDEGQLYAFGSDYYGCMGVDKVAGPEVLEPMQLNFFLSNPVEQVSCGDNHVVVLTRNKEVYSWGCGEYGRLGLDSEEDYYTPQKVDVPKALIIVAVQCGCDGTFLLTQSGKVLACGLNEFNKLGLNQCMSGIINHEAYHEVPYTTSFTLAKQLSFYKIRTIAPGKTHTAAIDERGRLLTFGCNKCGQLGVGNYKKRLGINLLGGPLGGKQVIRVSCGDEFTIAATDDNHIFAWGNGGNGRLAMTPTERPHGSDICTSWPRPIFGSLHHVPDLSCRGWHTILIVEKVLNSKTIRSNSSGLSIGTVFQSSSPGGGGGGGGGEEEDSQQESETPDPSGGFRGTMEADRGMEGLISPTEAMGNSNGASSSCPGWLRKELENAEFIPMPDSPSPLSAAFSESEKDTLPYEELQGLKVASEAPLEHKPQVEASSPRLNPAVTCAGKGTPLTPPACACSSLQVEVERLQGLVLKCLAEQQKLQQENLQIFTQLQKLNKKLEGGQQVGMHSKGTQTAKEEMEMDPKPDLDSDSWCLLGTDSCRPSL
Chain of SRSF protein kinase 2 (P78362 whole entry): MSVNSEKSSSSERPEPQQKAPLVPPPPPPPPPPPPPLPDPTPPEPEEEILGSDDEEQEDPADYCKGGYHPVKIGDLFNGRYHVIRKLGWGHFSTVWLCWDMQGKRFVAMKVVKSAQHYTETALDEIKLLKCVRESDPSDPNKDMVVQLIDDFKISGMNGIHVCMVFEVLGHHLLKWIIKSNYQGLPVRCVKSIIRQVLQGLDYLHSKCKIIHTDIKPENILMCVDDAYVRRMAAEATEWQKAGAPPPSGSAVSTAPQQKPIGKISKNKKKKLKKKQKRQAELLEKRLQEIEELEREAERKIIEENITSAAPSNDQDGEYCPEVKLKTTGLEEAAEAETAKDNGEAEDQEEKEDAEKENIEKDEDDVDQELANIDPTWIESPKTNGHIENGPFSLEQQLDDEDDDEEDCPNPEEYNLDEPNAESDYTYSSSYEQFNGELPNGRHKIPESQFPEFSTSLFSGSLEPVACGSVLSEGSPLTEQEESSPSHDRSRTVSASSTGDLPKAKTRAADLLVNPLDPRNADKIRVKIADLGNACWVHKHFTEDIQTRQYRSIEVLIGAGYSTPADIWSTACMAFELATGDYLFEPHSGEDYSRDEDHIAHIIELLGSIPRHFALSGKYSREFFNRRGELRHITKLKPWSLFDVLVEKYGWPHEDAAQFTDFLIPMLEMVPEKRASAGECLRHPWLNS
Chain of Protein kinase C beta type (P05771 whole entry): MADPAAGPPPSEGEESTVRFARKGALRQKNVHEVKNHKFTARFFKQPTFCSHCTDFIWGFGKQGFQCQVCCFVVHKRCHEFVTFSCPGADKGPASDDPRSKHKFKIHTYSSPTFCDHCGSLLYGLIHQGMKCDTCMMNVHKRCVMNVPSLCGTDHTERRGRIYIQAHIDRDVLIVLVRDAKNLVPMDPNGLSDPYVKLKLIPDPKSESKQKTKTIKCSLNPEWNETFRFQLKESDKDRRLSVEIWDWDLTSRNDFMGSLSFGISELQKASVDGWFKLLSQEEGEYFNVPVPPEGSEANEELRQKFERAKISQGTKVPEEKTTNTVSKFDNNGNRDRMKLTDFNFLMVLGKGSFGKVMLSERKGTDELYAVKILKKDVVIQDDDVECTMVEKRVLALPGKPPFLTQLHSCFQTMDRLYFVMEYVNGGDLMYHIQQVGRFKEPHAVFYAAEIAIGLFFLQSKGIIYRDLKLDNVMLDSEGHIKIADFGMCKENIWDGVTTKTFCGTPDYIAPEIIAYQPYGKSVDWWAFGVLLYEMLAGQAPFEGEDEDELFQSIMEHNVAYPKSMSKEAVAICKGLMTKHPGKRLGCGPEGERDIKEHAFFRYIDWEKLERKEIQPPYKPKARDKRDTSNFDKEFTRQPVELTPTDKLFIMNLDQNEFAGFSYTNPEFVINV

Regarding `FC(F)(F)c1ccc(CNc2ccc(Cc3c[nH]c4ncc(Cl)cc34)cn2)cn1` [PEXIDARTINIB], in data set [1], the inhibition entry was “Active”. In addition, the Activity in data set [2] turned out to be 345.

The term AUC(0-inf) denotes total exposure, with the tail of the curve extrapolated. A higher AUC(0-inf) goes with more exposure. One may read the IC50 as the concentration that inhibits the measured activity by half. The half-life is the time in which the quantity being followed falls by half. Lower therefore signals fast loss. For `COc1ncc(F)cc1CNc1ccc(Cc2c[nH]c3ncc(C)cc23)c(F)n1` [PLX-5622], the Activity in [3] came to 0 RPKM; in data set [4] it was 270; in data set [7] it was 3.234 RPKM; in data set [8], 0.175; in data set [14], 0 RPKM; in [16], 0 RPKM. This compound showed an Activity in data set [19] of 0.241 RPKM. For the same compound, the Flu intensity was 4.57 a.u in [5] and 0.747 a.u in data set [13]. Moreover, the AUC(0-inf) in [6] was found to be 96.5 µg·h/mL. The IC50 in data set [9], in data set [10], in data set [11], in data set [12], in [17] and in data set [18] was greater than 1 µM throughout. The same compound had a half-life in data set [15] of 2.6 h.
